How the values were obtained:
[1] = Aqueous solubility of compound; format: physicochemical
Staphylococcus aureus [2] = test: Growth inhibition of Staphylococcus aureus Newman at 0.2 mM measured after overnight incubation; conditions: 200 µM
Staphylococcus aureus [3] = test: Growth inhibition of Staphylococcus aureus USA400 MW2 at 0.2 mM measured after overnight incubation; conditions: 200 µM
Staphylococcus aureus [4] = test: Growth inhibition of Staphylococcus aureus USA300 LAC at 0.2 mM measured after overnight incubation; conditions: 200 µM
Staphylococcus aureus [5] = test: Growth inhibition of Staphylococcus aureus Mu50 at 0.2 mM measured after overnight incubation; conditions: 200 µM
[6] = Tmax in Sprague-Dawley rat at 5 mg/kg, iv after 24 hrs by LC/MS/MS analysis; format: ADME, organism-based; conditions: in vivo
How it was run: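 Male SD rats (230-260 g), six in total across routes. Single intravenous dose of 5 mg/kg in 10% castor oil/water. Blood sampled at various time points over 24 h. Compound concentration in blood quantified by LC-MS/MS.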

[7] = Half life in Sprague-Dawley rat at 5 mg/kg, iv after 24 hrs by LC/MS/MS analysis; format: ADME, organism-based; conditions: in vivo
How it was run: (§1)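 Male SD rats (230-260 g), six in total; compound in 10% castor oil/water given once IV at 5 mg/kg or PO at 10 mg/kg. Blood sampled at various time points over 24 h, and drug concentration measured by LC-MS/MS.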

[8] = Half life in Sprague-Dawley rat at 10 mg/kg, po after 24 hrs by LC/MS/MS analysis; format: ADME, organism-based; conditions: in vivo; how it was run: as §1
[9] = Tmax in Sprague-Dawley rat at 10 mg/kg, po after 24 hrs by LC/MS/MS analysis; format: ADME, organism-based; conditions: in vivo
How it was run: (§2)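 Male SD rats (230-260 g), six in total across routes. Compound dissolved in 10% castor oil/water, given orally at 10 mg/kg, with an IV arm at 5 mg/kg for comparison. Blood sampled at various time points over 24 h. Blood concentrations measured by LC-MS/MS.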

[10] = Cmax in Sprague-Dawley rat at 5 mg/kg, iv after 24 hrs by LC/MS/MS analysis; format: ADME, organism-based; set-up: dose 5 mg/kg, route intravenous; conditions: in vivo; how it was run: as §1
[11] = Cmax in Sprague-Dawley rat at 10 mg/kg, po after 24 hrs by LC/MS/MS analysis; format: ADME, organism-based; set-up: dose 10 mg/kg, route oral; conditions: in vivo; how it was run: as §1
[12] = AUC (0 to t) in Sprague-Dawley rat at 5 mg/kg, iv after 24 hrs by LC/MS/MS analysis; format: ADME, organism-based; set-up: dose 5 mg/kg, time < 24 hr, route intravenous; conditions: in vivo; how it was run: as §1
[13] = AUC (0 to t) in Sprague-Dawley rat at 10 mg/kg, po after 24 hrs by LC/MS/MS analysis; format: ADME, organism-based; set-up: dose 10 mg/kg, time < 24 hr, route oral; conditions: in vivo; how it was run: as §1
[14] = AUC (0 to infinity) in Sprague-Dawley rat at 5 mg/kg, iv after 24 hrs by LC/MS/MS analysis; format: ADME, organism-based; set-up: dose 5 mg/kg, time infinity, route intravenous; conditions: in vivo; how it was run: as §1
[15] = AUC (0 to infinity) in Sprague-Dawley rat at 10 mg/kg, po after 24 hrs by LC/MS/MS analysis; format: ADME, organism-based; set-up: dose 10 mg/kg, time infinity, route oral; conditions: in vivo; how it was run: as §1
[16] = Mean residence time (0 to t) in Sprague-Dawley rat at 5 mg/kg, iv after 24 hrs by LC/MS/MS analysis; format: ADME, organism-based; conditions: in vivo; how it was run: as §1
[17] = Mean residence time (0 to t) in Sprague-Dawley rat at 10 mg/kg, po after 24 hrs by LC/MS/MS analysis; format: ADME, organism-based; conditions: in vivo; how it was run: as §1
[18] = Mean residence time (0 to infinity) in Sprague-Dawley rat at 5 mg/kg, iv after 24 hrs by LC/MS/MS analysis; format: ADME, organism-based; conditions: in vivo; how it was run: as §1
[19] = Mean residence time (0 to infinity) in Sprague-Dawley rat at 10 mg/kg, po after 24 hrs by LC/MS/MS analysis; format: ADME, organism-based; conditions: in vivo; how it was run: as §1
[20] = Oral bioavailability in Sprague-Dawley rat at 10 mg/kg after 24 hrs by LC/MS/MS analysis; format: ADME, organism-based; conditions: in vivo; how it was run: as §2
[21] = system: Staphylococcus aureus LAC; test: Inhibition of CrtN in Staphylococcus aureus USA300 LAC assessed as H2O2-induced bacterial death by measuring fold reduction in survival rate at 1 uM preincubated for 24 hrs followed by H2O2 addition measured after 30 mins by serial dilution method
How it was run: (§3)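 Strain grown in TSB at 37 °C for 24 h with or without 1 μM compound, or with NAC. Cells washed in PBS and set at 4×10^6 CFU per 250 μL. H2O2 added to 1.5% final, then incubated 30 min at 37 °C with shaking at 250 rpm. Reaction quenched with 1000 U/mL catalase; survivors counted by serial dilution CFU on TSA/TSB.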

[22] = system: Staphylococcus aureus subsp. aureus MW2; test: Inhibition of CrtN in Staphylococcus aureus USA400 MW2 assessed as H2O2-induced bacterial death by measuring fold reduction in survival rate at 1 uM preincubated for 24 hrs followed by H2O2 addition measured after 30 mins by serial dilution method; how it was run: as §3
[23] = system: Staphylococcus aureus LAC; test: Inhibition of CrtN in Staphylococcus aureus USA300 LAC assessed as bacterial death by measuring survival rate measured after 6 hrs by serial dilution method (reference value: 12%)
How it was run: (§4)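 Overnight cultures in PBS (1×10^7 CFU/mL) mixed 1:9 with healthy-volunteer human whole blood (1×10^6 CFU/mL final). Held 6 h at 37 °C; surviving CFU counted by serial dilution plating on TSA/TSB.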

[24] = system: Staphylococcus aureus subsp. aureus MW2; test: Inhibition of CrtN in Staphylococcus aureus USA400 MW2 assessed as bacterial death by measuring survival rate measured after 6 hrs by serial dilution method (reference value: 20.67%); how it was run: as §4
[25] = system: Staphylococcus aureus LAC; test: Inhibition of CrtN in Staphylococcus aureus USA300 LAC assessed as H2O2-induced bacterial death by measuring survival rate at 1 uM preincubated for 24 hrs followed by H2O2 addition measured after 30 mins by serial dilution method (reference value: 24%)
[26] = system: Staphylococcus aureus subsp. aureus MW2; test: Inhibition of CrtN in Staphylococcus aureus USA400 MW2 assessed as H2O2-induced bacterial death by measuring survival rate at 1 uM preincubated for 24 hrs followed by H2O2 addition measured after 30 mins by serial dilution method (reference value: 26.3%)

Structure (SMILES)	solubility [1] [µg/mL]	further results
CN(C/C=C/c1ccc(C(F)(F)F)cc1)Cc1ccc2c(c1)OCCC2.Cl	13200	–
CN(C/C=C/c1ccc(-c2ccccc2)cc1)Cc1ccc2c(c1)CCO2.Cl	4400	growth inhibition (GI) (Staphylococcus aureus [2]): Non-Toxic; growth inhibition (GI) (Staphylococcus aureus [3]): Non-Toxic; growth inhibition (GI) (Staphylococcus aureus [4]): Non-Toxic; growth inhibition (GI) (Staphylococcus aureus [5]): Non-Toxic; Tmax [6]: 4.98 min; half-life [7]: 2.27 h; half-life [8]: 1.7 h; Tmax [9]: 2 h; Cmax [10]: 2040 ng/mL; Cmax [11]: 41.8 ng/mL; AUC(0-t) at 24 h [12]: 1330 ng·h/mL; AUC(0-t) at 24 h [13]: 156 ng·h/mL; AUC(0-inf) [14]: 1360 ng·h/mL; AUC(0-inf) [15]: 177 ng·h/mL; MRT last at 24 h [16]: 0.9 h; MRT last at 24 h [17]: 2.61 h; MRT inf [18]: 1.13 h; MRT inf [19]: 3.28 h; bioavailability [20]: 6.5%
CN(C/C=C/c1ccc(C(F)F)cc1)Cc1ccc2c(c1)OCCC2.Cl	16300	–
CN(C/C=C/c1ccc(Cl)cc1)Cc1ccc2c(c1)CCCCC2.Cl	1200	–
COc1ccc(/C=C/CN(C)Cc2ccc3c(c2)CCCCC3)cc1.Cl	1400 to 4100	–
CN(C/C=C/c1ccc(Br)cc1)Cc1ccc2c(c1)CCCC2.Cl	2000	–
CN(C/C=C/c1ccc(-c2ccccc2)cc1)Cc1ccc2c(c1)CCO2.O=C(O)C(F)(F)F	1500	–
CN(C/C=C/C=C/c1ccc(-c2ccccc2)cc1)Cc1ccc2c(c1)OCCC2.O=P(O)(O)O	12900	–
CC(=O)O.CN(C/C=C/C=C/c1ccc(-c2ccccc2)cc1)Cc1ccc2c(c1)OCCC2	4100	–
CN(C/C=C/C=C/c1ccc(-c2ccccc2)cc1)Cc1ccc2c(c1)OCCC2.O=S(=O)(O)O	1100	–
CN(C/C=C/c1ccc(-c2ccccc2)cc1)Cc1ccc2c(c1)CCO2.O=P(O)(O)O	16200	–
CC(O)C(=O)O.CN(C/C=C/C=C/c1ccc(-c2ccccc2)cc1)Cc1ccc2c(c1)OCCC2	6500	–
CN(C/C=C/c1ccc(C(F)(F)F)cc1F)Cc1ccc2c(c1)OCCC2.Cl	15200	–
CN(C/C=C/c1ccc(C(F)(F)F)cc1)Cc1ccc2c(c1)CCO2.Cl	14600	–
CN(C/C=C/c1ccc(-c2ccccc2)cc1)Cc1ccc2c(c1)CCO2	–	fold change (FC) [21]: 10; fold change (FC) [22]: 10; Survival [23]: 0.12%; Survival [24]: 0.2%
Br.CN(C/C=C/C=C/c1ccc(-c2ccccc2)cc1)Cc1ccc2c(c1)OCCC2	2800	–
CCOc1ccc(/C=C/CN(C)Cc2ccc3c(c2)CCO3)cc1.Cl	11600	–
CN(C/C=C/C=C/c1ccc(-c2ccccc2)cc1)Cc1ccc2c(c1)OCCC2.O=C(O)CC(O)(CC(=O)O)C(=O)O	1600	–
CN(C/C=C/C=C/c1ccc(-c2ccccc2)cc1)Cc1ccc2c(c1)OCCC2.Cl	3800	growth inhibition (GI) (Staphylococcus aureus [2]): Non-Toxic; growth inhibition (GI) (Staphylococcus aureus [3]): Non-Toxic; growth inhibition (GI) (Staphylococcus aureus [4]): Non-Toxic; growth inhibition (GI) (Staphylococcus aureus [5]): Non-Toxic
CN(C/C=C/c1ccc(-c2ccccc2)cc1)Cc1ccc2c(c1)CCO2.O=S(=O)(O)O	1800	–
CC(O)C(=O)O.CN(C/C=C/c1ccc(-c2ccccc2)cc1)Cc1ccc2c(c1)CCO2	6200	–

Structure (SMILES)	solubility [1] [µg/mL]	further results
CN(C/C=C/C=C/c1ccc(-c2ccccc2)cc1)Cc1ccc2c(c1)OCCC2.O=C(O)/C=C\C(=O)O	1300	–
CN(C/C=C/c1ccc(C(F)(F)F)cc1)Cc1ccc2c(c1)CCCCC2.Cl	2600	–
CN(C/C=C/c1ccc(Cl)cc1)Cc1ccc2c(c1)OCCC2.Cl	11500	–
CN(C/C=C/c1ccc(-c2ccccc2)cc1)Cc1ccc2c(c1)CCO2.O=C(O)CCC(=O)O	3300	–
COc1ccc(/C=C/CN(C)Cc2ccc3c(c2)CCCC3)cc1.Cl	900	–
CN(C/C=C/C=C/c1ccc(-c2ccccc2)cc1)Cc1ccc2c(c1)OCCC2	–	fold change (FC) [21]: 10; fold change (FC) [22]: 10; Survival [23]: 0.23%; Survival [24]: 0.53%
CN(C/C=C/c1ccc(Cl)cc1)Cc1ccc2c(c1)CCCC2.Cl	1900	–
Br.CN(C/C=C/c1ccc(-c2ccccc2)cc1)Cc1ccc2c(c1)CCO2	2200	–
CN(C/C=C/c1ccc(Br)cc1)Cc1ccc2c(c1)CCCCC2.Cl	600	–
CN(C/C=C/C=C/c1ccc(-c2ccccc2)cc1)Cc1ccc2c(c1)OCCC2.O=C(O)CCC(=O)O	2300	–
CN(C/C=C/c1ccc(-c2ccccc2)cc1)Cc1ccc2c(c1)CCO2.O=C(O)C(O)C(O)C(=O)O	5700	–
CN(C/C=C/C=C/c1ccc(-c2ccccc2)cc1)Cc1ccc2c(c1)OCCC2.O=C(O)C(O)C(O)C(=O)O	4600	–
CN(C/C=C/c1ccc(-c2ccccc2)cc1)Cc1ccc2c(c1)CCO2.O=C(O)/C=C\C(=O)O	1200	–
CN(C/C=C/c1ccc(C(F)(F)F)cc1F)Cc1ccc2c(c1)CCO2.Cl	16300	–
CN(C/C=C/C=C/c1ccc(-c2ccccc2)cc1)Cc1ccc2c(c1)OCCC2.O=C(O)C(F)(F)F	1700	–
CC(=O)O.CN(C/C=C/c1ccc(-c2ccccc2)cc1)Cc1ccc2c(c1)CCO2	4700	–
CN(C/C=C/c1ccc(C(F)(F)F)cc1)Cc1ccc2c(c1)CCCC2.Cl	700	–
CCOc1ccc(/C=C/CN(C)Cc2ccc3c(c2)OCCC3)cc1.Cl	10200	–
CC(=O)N[C@@H](CS)C(=O)O	–	Survival [25]: 54.7%; Survival [26]: 57%
CN(C/C=C/c1ccc(-c2ccccc2)cc1)Cc1ccc2c(c1)CCO2.O=C(O)CC(O)(CC(=O)O)C(=O)O	2300	–

Source: ChEMBL document CHEMBL4017515 (J Med Chem, 2017)
